Measurements published in ChEMBL document CHEMBL1145867, “Muraymycins, novel peptidoglycan biosynthesis inhibitors: synthesis and SAR of their analogues” (2003).
≈ marks a conversion by molar mass, not a printed value. One block for each molecule: values may come before it. Calls of active or inactive are those of the source. The calls are words filed in the database; no cut-off is given here.

What was measured:
[1] = The inhibitory activity of compound against MraY or MurG at 25 ug/mL; Inhibit
[2] = The inhibitory activity of compound against MraY or MurG at 100 ug/mL;Inhibit
[3] = The inhibitory activity of compound against MraY or MurG at 50 ug/mL; Inhibit
[4] = The inhibitory activity of compound against MraY or MurG at 12.5 ug/mL; No Inhibition
[5] = The inhibitory activity of compound against MraY or MurG at 6.25 ug/mL; No Inhibition
Staphylococcus sp. [6] = assay: In vitro antimicrobial activity against Staphylococci; format: functional, staphyl ococcus species
Procedure, shortened: (§1)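 Broth microdilution per NCCLS guidance. Serial dilutions of each agent in microtiter plates are inoculated with each organism to 10⁵ CFU/mL and incubated 18–22 h at 35 C in ambient air. MIC is the lowest concentration giving complete growth inhibition, judged by the unaided eye.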

Bacteria [7] = assay: In vitro antimicrobial activity against gram-negative organisms (10); format: functional; procedure, shortened: as §1
Enterococcus sp. = assay: In vitro antimicrobial activity against Enterococci; format: functional; procedure, shortened: as §1
Staphylococcus sp. [8] = assay: In vitro antimicrobial activity against Coagulase-negative staphylococcus GC 4538 at 10.7 ug/ml soluble peptidoglycan; format: functional
Staphylococcus aureus [9] = assay: In vitro antimicrobial activity against Staphylococcus aureus GC 1131 at 10.7 ug/ml soluble peptidoglycan; format: functional
Candida albicans [10] = assay: In vitro antimicrobial activity against Candida albicans […] at 10.7 ug/ml soluble peptidoglycan; format: functional
Staphylococcus sp. [11] = assay: In vitro antimicrobial activity against CNS GC 4547 at 10.7 ug/mL soluble peptidoglycan; format: functional
Bacteria [12] = assay: In vitro antimicrobial activity against gram-negative organisms (10)
Enterococcus faecalis [13] = assay: In vitro antimicrobial activity against Enterococcus faecalis GC 4555 at 10.7 ug/ml soluble peptidoglycan; format: functional
[14] = The inhibitory activity of compound against MraY or MurG at 100 ug/mL; Inhibit
Staphylococcus aureus [15] = assay: In vitro antimicrobial activity against Staphylococcus aureus GC 4536 at 10.7 ug/ml soluble peptidoglycan; format: functional
[16] = The inhibitory activity of compound against MraY or MurG at 25 ug/mL; No Inhibition
Staphylococcus aureus [17] = assay: In vitro antimicrobial activity against Staphylococcus aureus GC 2216 at 10.7 ug/ml soluble peptidoglycan; format: functional
Enterococcus faecalis [18] = assay: In vitro antimicrobial activity against Enterococcus faecalis GC 842 at 10.7 ug/ml soluble peptidoglycan; format: functional
Staphylococcus sp. [19] = assay: In vitro antimicrobial activity against CNS GC 4538 at 10.7 ug/ml soluble peptidoglycan; format: functional
Enterococcus faecalis [20] = assay: In vitro antimicrobial activity against Enterococcus faecalis GC 2242 at 10.7 ug/ml soluble peptidoglycan; format: functional
[21] = The inhibitory activity of compound against MraY or MurG at 6.25 ug/mL; Inhibit
[22] = The inhibitory activity of compound against MraY or MurG at 12.5 ug/mL; Inhibit
Morganella morganii = assay: In vitro antimicrobial activity against Morganella morganii GC 4531; format: functional; procedure, shortened: as §1
Enterococcus faecalis [23] = assay: In vitro antimicrobial activity against Enterococcus faecalis GC 2242; format: functional; procedure, shortened: as §1
Enterobacter cloacae = assay: In vitro antimicrobial activity against Enterobacter cloacae GC 3783; format: functional; procedure, shortened: as §1
Candida albicans [24] = assay: In vitro antimicrobial activity against Candida albicans GC 3066; format: functional; procedure, shortened: as §1
Pseudomonas aeruginosa [25] = assay: In vitro antimicrobial activity against Pseudomonas aeruginosa GC 2214; format: functional; procedure, shortened: as §1
Staphylococcus aureus [26] = assay: In vitro antimicrobial activity against Staphylococcu aureus GC 2216; format: functional; procedure, shortened: as §1
Escherichia coli [27] = assay: In vitro antimicrobial activity against Escherichia coli GC 3226; format: functional; procedure, shortened: as §1
Staphylococcus aureus [28] = assay: In vitro antimicrobial activity against Staphylococcu aureus GC 4536; format: functional; procedure, shortened: as §1
Enterococcus faecalis [29] = assay: In vitro antimicrobial activity against Enterococcus faecalis GC 842; format: functional; procedure, shortened: as §1
Staphylococcus sp. [30] = assay: In vitro antimicrobial activity against CNS GC 4538; format: functional; procedure, shortened: as §1
Escherichia coli [31] = assay: In vitro antimicrobial activity against Escherichia coli GC 4560; format: functional; procedure, shortened: as §1
Staphylococcus sp. [32] = assay: In vitro antimicrobial activity against CNS GC 4547; format: functional; procedure, shortened: as §1
Escherichia coli [33] = assay: In vitro antimicrobial activity against Escherichia coli GC 2214; format: functional; procedure, shortened: as §1
Enterococcus faecalis [34] = assay: In vitro antimicrobial activity against Enterococcus faecalis GC 4555; format: functional; procedure, shortened: as §1
Serratia marcescens = assay: In vitro antimicrobial activity against Serratia marcescens GC 4077; format: functional; procedure, shortened: as §1
Pseudomonas aeruginosa [35] = assay: In vitro antimicrobial activity against Pseudomonas aeruginosa GC 4532; format: functional; procedure, shortened: as §1
Escherichia coli [36] = assay: In vitro antimicrobial activity against Escherichia coli GC 4559; format: functional; procedure, shortened: as §1
Klebsiella pneumoniae = assay: In vitro antimicrobial activity against Klebsiella pneumoniae GC 4534; format: functional; procedure, shortened: as §1
Staphylococcus aureus [37] = assay: In vitro antimicrobial activity against Staphylococcu aureus GC 1131; format: functional
Procedure, shortened: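 Broth dilution per NCCLS recommendations. Serial dilutions in microtiter plates inoculated to 10⁵ CFU/mL, then incubated 18–22 h at 35 C in ambient air. MIC taken as the lowest concentration giving complete growth inhibition by unaided eye.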

Inhibitory activity [1]: Inhibit | Inhibitory activity [2]: Inhibit | Inhibitory activity [3]: Inhibit | Inhibitory activity [4]: inactive | Inhibitory activity [5]: inactive | MIC (Staphylococcus sp. [6]): 4 µg/mL (≈ 4.48 µM) | MIC (Bacteria [7]): > 128 µg/mL | MIC (Enterococcus sp.): 4 µg/mL (≈ 4.48 µM)
SMILES: COc1ccc(Cn2c(=O)ccn([C@@H]3OC([C@H](O)[C@H](NCCCNC(=O)[C@H](N)CC(C)C)C(=O)OC(C)(C)C)[C@@H](O[Si](C)(C)C(C)(C)C)[C@H]3O[Si](C)(C)C(C)(C)C)c2=O)cc1 (some centres not stated)

MIC (Staphylococcus sp. [8]): 128 µg/mL (≈ 141 µM) | MIC (Staphylococcus aureus [9]): 128 µg/mL (≈ 141 µM) | MIC (Candida albicans [10]): 128 µg/mL (≈ 141 µM) | MIC (Staphylococcus sp. [11]): 8 µg/mL (≈ 8.81 µM) | MIC (Bacteria [12]): > 128 µg/mL | MIC (Enterococcus faecalis [13]): 128 µg/mL (≈ 141 µM) | Inhibitory activity [14]: Inhibit | MIC (Staphylococcus aureus [15]): 128 µg/mL (≈ 141 µM) | Inhibitory activity [3]: Inhibit | Inhibitory activity [4]: inactive | Inhibitory activity [5]: inactive | Inhibitory activity [16]: inactive | MIC (Staphylococcus aureus [17]): 128 µg/mL (≈ 141 µM) | MIC (Enterococcus faecalis [18]): > 128 µg/mL | MIC (Staphylococcus sp. [19]): 128 µg/mL (≈ 141 µM) | MIC (Enterococcus faecalis [20]): 128 µg/mL (≈ 141 µM)
SMILES: COc1ccc(Cn2c(=O)ccn([C@@H]3OC([C@@H](O)[C@H](NCCCNC(=O)[C@H](N)C(O)C(C)C)C(=O)OC(C)(C)C)[C@@H](O[Si](C)(C)C(C)(C)C)[C@H]3O[Si](C)(C)C(C)(C)C)c2=O)cc1 (some centres not stated)

Inhibitory activity [21]: Inhibit | Inhibitory activity [1]: Inhibit | Inhibitory activity [14]: Inhibit | Inhibitory activity [3]: Inhibit | Inhibitory activity [22]: Inhibit
SMILES: COC1C(O)[C@@H](OC(C(NCCCNC(=O)[C@H](NC(=O)[C@@H](NC(=O)N[C@H](C(=O)O)C(C)C)C2CCN=C(N)N2)C(O)C(C)C)C(=O)O)[C@H]2O[C@@H](n3ccc(=O)[nH]c3=O)[C@H](O)[C@@H]2O)O[C@H]1CN (some centres not stated)

MIC (Morganella morganii): 128 µg/mL (≈ 123 µM) | MIC (Enterococcus faecalis [23]): 8 µg/mL (≈ 7.68 µM) | MIC (Enterobacter cloacae): > 128 µg/mL | MIC (Candida albicans [24]): > 128 µg/mL | MIC (Pseudomonas aeruginosa [25]): > 128 µg/mL | Inhibitory activity [14]: Inhibit | MIC (Staphylococcus aureus [26]): 8 µg/mL (≈ 7.68 µM) | MIC (Escherichia coli [27]): 128 µg/mL (≈ 123 µM) | Inhibitory activity [3]: Inhibit | MIC (Staphylococcus aureus [28]): 8 µg/mL (≈ 7.68 µM) | MIC (Enterococcus faecalis [29]): 8 µg/mL (≈ 7.68 µM) | MIC (Staphylococcus sp. [30]): 8 µg/mL (≈ 7.68 µM) | MIC (Staphylococcus sp. [30]; Staphylococcus sp., read-out: MIC): 8 µg/mL (≈ 7.68 µM) | MIC (Escherichia coli [31]): 8 µg/mL (≈ 7.68 µM) | Inhibitory activity [4]: inactive | Inhibitory activity [5]: inactive | Inhibitory activity [16]: inactive | MIC (Staphylococcus sp. [32]): 16 µg/mL (≈ 15.4 µM) | MIC (Escherichia coli [33]): 128 µg/mL (≈ 123 µM) | MIC (Staphylococcus sp. [6]): 4 µg/mL (≈ 3.84 µM) | MIC (Enterococcus faecalis [34]): 8 µg/mL (≈ 7.68 µM) | MIC (Serratia marcescens): 128 µg/mL (≈ 123 µM) | MIC (Bacteria [7]): 128 µg/mL (≈ 123 µM) | MIC (Pseudomonas aeruginosa [35]): > 128 µg/mL | MIC (Enterococcus sp.): 8 µg/mL (≈ 7.68 µM) | MIC (Escherichia coli [36]): > 128 µg/mL | MIC (Klebsiella pneumoniae): > 128 µg/mL | MIC (Staphylococcus aureus [37]): 4 µg/mL (≈ 3.84 µM)
SMILES: COc1ccc(Cn2c(=O)ccn([C@@H]3OC([C@H](O)[C@H](NCCCNC(=O)[C@H](N)CCCCNC(=O)OCc4ccccc4)C(=O)OC(C)(C)C)[C@@H](O[Si](C)(C)C(C)(C)C)[C@H]3O[Si](C)(C)C(C)(C)C)c2=O)cc1 (some centres not stated)
